Data reported in ChEMBL document CHEMBL1135246, “Structure-activity study of L-cysteine-based N-type calcium channel blockers: optimization of N- and C-terminal substituents” (Bioorg Med Chem Lett, 2002).

Experiments:
[1] = biological target: Voltage-dependent N-type calcium channel subunit alpha-1B (Homo sapiens, UniProt Q00975); assay: In vitro inhibition of N-type calcium channels in IMR-32 cells.; assay type: cell-based
In short: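 N-type channel block was assessed in IMR-32 cells. Cells in suspension were loaded with fura-2/AM for 30 min at 37 °C, and calcium influx ([Ca²⁺]i) was measured. IC50 values are means of multiple determinations, each performed in duplicate.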

[2] = system: L-type calcium channel (Mus musculus); assay: In vitro inhibition of L-type calcium channels in AtT-20 cells.; settings: att20
[3] = In vitro inhibition of L-type calcium channels in AtT-20 cells.; assay type: functional, cell-based, Mus musculus; settings: att20
In short: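 Mouse pituitary tumour AtT-20/D16v-F2 cells, grown in DMEM with 10% FBS and penicillin–streptomycin, served as the L-type channel source. Cells in suspension were loaded with fura-2/AM for 30 min at 37 °C, and calcium influx ([Ca²⁺]i) was read fluorometrically. IC50 values are means of multiple determinations, each run in duplicate.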

Voltage-dependent N-type calcium channel subunit alpha-1B, sequence (Q00975 whole entry): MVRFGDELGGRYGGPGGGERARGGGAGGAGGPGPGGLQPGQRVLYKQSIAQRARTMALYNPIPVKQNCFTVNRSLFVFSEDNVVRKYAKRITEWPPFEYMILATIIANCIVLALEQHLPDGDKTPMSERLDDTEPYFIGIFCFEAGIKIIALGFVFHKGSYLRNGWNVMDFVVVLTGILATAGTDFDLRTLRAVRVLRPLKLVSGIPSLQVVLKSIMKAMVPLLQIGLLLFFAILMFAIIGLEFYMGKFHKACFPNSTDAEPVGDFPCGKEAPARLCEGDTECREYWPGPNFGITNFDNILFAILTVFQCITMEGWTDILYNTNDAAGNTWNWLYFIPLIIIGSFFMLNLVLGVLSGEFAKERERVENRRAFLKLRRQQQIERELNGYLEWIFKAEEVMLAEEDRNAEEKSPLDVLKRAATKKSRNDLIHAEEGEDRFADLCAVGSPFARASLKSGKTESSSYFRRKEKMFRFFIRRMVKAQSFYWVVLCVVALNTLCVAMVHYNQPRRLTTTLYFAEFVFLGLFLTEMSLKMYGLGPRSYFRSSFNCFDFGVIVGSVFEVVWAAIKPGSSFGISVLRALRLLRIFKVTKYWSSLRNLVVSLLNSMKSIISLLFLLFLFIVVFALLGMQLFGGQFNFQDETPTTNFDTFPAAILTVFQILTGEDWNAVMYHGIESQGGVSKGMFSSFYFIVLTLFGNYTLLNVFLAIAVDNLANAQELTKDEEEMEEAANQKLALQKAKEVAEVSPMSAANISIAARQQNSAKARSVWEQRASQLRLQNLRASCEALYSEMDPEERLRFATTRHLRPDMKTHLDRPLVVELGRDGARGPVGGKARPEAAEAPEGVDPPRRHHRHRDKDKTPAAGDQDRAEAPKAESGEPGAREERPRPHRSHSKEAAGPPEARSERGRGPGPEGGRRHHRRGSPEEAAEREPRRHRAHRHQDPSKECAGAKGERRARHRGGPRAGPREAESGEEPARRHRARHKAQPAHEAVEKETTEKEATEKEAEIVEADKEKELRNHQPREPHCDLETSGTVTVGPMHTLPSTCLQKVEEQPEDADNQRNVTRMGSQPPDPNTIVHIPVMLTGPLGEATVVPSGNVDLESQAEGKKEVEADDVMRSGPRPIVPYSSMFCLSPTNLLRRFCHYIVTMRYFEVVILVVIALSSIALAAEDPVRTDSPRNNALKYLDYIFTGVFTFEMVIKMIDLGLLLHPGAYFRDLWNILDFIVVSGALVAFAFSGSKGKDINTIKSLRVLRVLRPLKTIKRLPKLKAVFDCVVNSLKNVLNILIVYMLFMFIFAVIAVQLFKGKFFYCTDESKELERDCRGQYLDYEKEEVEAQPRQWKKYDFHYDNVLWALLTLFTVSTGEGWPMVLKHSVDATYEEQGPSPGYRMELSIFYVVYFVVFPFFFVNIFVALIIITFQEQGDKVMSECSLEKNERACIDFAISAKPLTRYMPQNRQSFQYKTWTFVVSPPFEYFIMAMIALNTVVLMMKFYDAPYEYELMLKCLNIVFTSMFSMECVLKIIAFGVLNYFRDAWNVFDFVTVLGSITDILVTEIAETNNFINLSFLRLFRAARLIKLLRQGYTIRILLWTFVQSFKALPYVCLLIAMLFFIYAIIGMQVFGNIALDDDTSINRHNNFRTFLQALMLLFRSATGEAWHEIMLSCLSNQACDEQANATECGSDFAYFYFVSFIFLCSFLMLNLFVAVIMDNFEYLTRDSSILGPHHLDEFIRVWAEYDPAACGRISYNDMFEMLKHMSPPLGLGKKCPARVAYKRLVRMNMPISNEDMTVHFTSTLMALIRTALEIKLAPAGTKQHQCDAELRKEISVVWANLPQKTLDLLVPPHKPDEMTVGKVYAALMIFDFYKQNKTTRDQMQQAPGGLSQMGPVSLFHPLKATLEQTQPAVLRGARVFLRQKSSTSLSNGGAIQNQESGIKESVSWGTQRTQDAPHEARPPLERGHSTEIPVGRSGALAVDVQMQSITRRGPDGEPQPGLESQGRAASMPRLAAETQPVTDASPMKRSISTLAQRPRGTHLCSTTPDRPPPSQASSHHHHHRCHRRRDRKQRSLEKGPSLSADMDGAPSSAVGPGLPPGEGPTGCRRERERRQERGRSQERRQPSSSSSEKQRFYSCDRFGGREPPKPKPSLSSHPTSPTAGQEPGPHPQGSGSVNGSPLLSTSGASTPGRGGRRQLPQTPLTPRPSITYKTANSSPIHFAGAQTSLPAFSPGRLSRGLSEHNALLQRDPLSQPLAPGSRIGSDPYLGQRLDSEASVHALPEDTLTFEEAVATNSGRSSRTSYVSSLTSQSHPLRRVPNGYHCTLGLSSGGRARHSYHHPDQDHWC

IC50 [1] [nM] | IC50 [2] [nM] | IC50 [3] [nM] | Compound
500 | 1500 | – | CC(C)(C)OC(=O)N1CSC[C@H]1C(=O)N[C@@H](CSCC1CCCCC1)C(=O)NCc1ccc(OCc2ccccc2)cc1
920 | – | 2300 | COc1ccc(CNC(=O)[C@H](CSCC2CCCCC2)NC(=O)C2CCCC2)cc1
360 | 1200 | – | CC(C)COC(=O)N1CSC[C@H]1C(=O)N[C@@H](CSCC1CCCCC1)C(=O)NCc1ccc(Oc2ccccc2)cc1
330 | 440 | – | C=CCOC(=O)N1CSC[C@H]1C(=O)N[C@@H](CSCC1CCCCC1)C(=O)NCc1ccc(Oc2ccccc2)cc1
5800 | – | – | COc1ccc(CNC(=O)[C@@H](N)CSCC2CCCCC2)cc1
1200 | – | 2700 | COc1ccc(CNC(=O)[C@H](CSCC2CCCCC2)NC(=O)CC(C)C)cc1
600 | 500 | – | CC(C)(C)OC(=O)N1CSC[C@H]1C(=O)N[C@@H](CSCC1CCCCC1)C(=O)NCc1ccc([N+](=O)[O-])cc1
350 | 1100 | – | O=C(NCc1ccc(Oc2ccccc2)cc1)[C@H](CSCC1CCCCC1)NC(=O)[C@@H]1CSCN1CCO
1900 | – | 2700 | COc1ccc(CNC(=O)[C@H](CSCC2CCCCC2)NC(=O)c2cscn2)cc1
1800 | 2800 | – | CC(C)(C)OC(=O)N1CSC[C@H]1C(=O)N[C@@H](CSCC1CCCCC1)C(=O)NCc1ccc(O)cc1
290 | 2000 | – | O=C(N[C@@H](CSCC1CCCCC1)C(=O)NCc1ccc(Oc2ccccc2)cc1)[C@@H]1CSCN1
720 | – | 1500 | COc1ccc(CNC(=O)[C@H](CSCC2CCCCC2)NC(=O)OCC(C)C)cc1
120 | 930 | – | COCC(=O)N1CSC[C@H]1C(=O)N[C@@H](CSCC1CCCCC1)C(=O)NCc1ccc(Oc2ccccc2)cc1
120 | 870 | – | COC(=O)N1CSC[C@H]1C(=O)N[C@@H](CSCC1CCCCC1)C(=O)NCc1ccc(Oc2ccccc2)cc1
610 | 950 | – | CN(C)c1ccc(CNC(=O)[C@H](CSCC2CCCCC2)NC(=O)[C@@H]2CSCN2C(=O)OC(C)(C)C)cc1
1300 | – | 1900 | COc1ccc(CNC(=O)[C@H](CSCC2CCCCC2)NC(=O)C2CCCCC2)cc1
200 | 600 | – | COCCN1CSC[C@H]1C(=O)N[C@@H](CSCC1CCCCC1)C(=O)NCc1ccc(Oc2ccccc2)cc1

Compound | IC50 [1] [nM] | IC50 [2] [nM] | IC50 [3] [nM]
CC(C)(C)OC(=O)N1CSC[C@H]1C(=O)N[C@@H](CSCC1CCCCC1)C(=O)NCc1ccc(Oc2ccccc2)cc1 | – | 1700 | –
